Source: ChEMBL document CHEMBL3627626, “6-Substituted Pyrrolo[2,3-d]pyrimidine Thienoyl Regioisomers as Targeted Antifolates for Folate Receptor α and the Proton-Coupled Folate Transporter in Human Tumors” (J Med Chem, 2015)
Calls of active or inactive are those of the source. The rule behind the calls is not given here.

B1: Proton-coupled folate transporter (Homo sapiens), Q96NT5 (protein)
chain: MEGSASPPEKPRARPAAAVLCRGPVEPLVFLANFALVLQGPLTTQYLWHRFSADLGYNGTRQRGGCSNRSADPTMQEVETLTSHWTLYMNVGGFLVGLFSSTLLGAWSDSVGRRPLLVLASLGLLLQALVSVFVVQLQLHVGYFVLGRILCALLGDFGGLLAASFASVADVSSSRSRTFRMALLEASIGVAGMLASLLGGHWLRAQGYANPFWLALALLIAMTLYAAFCFGETLKEPKSTRLFTFRHHRSIVQLYVAPAPEKSRKHLALYSLAIFVVITVHFGAQDILTLYELSTPLCWDSKLIGYGSAAQHLPYLTSLLALKLLQYCLADAWVAEIGLAFNILGMVVFAFATITPLMFTGYGLLFLSLVITPVIRAKLSKLVRETEQGALFSAVACVNSLAMLTASGIFNSLYPATLNFMKGFPFLLGAGLLLIPAVLIGMLEKADPHLEFQQFPQSP

Columns and labels:
[1] = biological target: T1, Proton-coupled folate transporter (Homo sapiens) (UniProt Q96NT5); assay: (§1) Binding affinity to human PCFT expressed in Chinese hamster R2/PCFT4 cells assessed as intracellular drug transport rate at 37 degC at pH 6.8 measured over 2 mins by Lineweaver-Burk plot analysis; format: cell-based
T1 sequence (whole entry): B1 chain
In short: (§2)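 R2/PCFT4 CHO cells were grown as monolayers, transferred to spinner flasks, and used as suspensions (5–10 × 10⁷ cells). Uptake was quenched with ice-cold DPBS and cells were NaOH-solubilized. Results are pmol/mg protein; Kt and Vmax come from Lineweaver–Burke plots.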

[2] = biological target: T1, Proton-coupled folate transporter (Homo sapiens); assay: (§3) Binding affinity to human PCFT expressed in Chinese hamster R2/PCFT4 cells assessed as intracellular drug transport rate at 37 degC at pH 5.5 measured over 2 mins by Lineweaver-Burk plot analysis; format: cell-based; in short: as §2
[3] = system: R2; assay: Cellular uptake in PCFT-null Chinese hamster R2 cells at 0.5 uM at 37 degC at pH 5.5 measured over 2 mins; format: ADME, cell-based, Cricetulus griseus; conditions: r2, pH 5.5, 2 min
In short: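 R2/PCFT4 or PCFT-null R2 CHO cells were grown in suspension from spinner flasks. Uptake of 0.5 μM [3H]drug measured over 2 min at 37 °C in MES-buffered saline pH 5.5, with or without 10 μM unlabeled competitor. Uptake was quenched with ice-cold DPBS and cells solubilised in NaOH. Results are pmol/mg protein, mean ±SEM of three experiments.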

[4] = system: KB; assay: Antiproliferative activity against human KB cells expressing FRalpha/PCFT/RFC assessed as cell growth inhibition after 96 hrs by CellTiter-Blue assay in presence of 200 nM folic acid; format: functional, cell-based
[5] = system: SK-OV-3; assay: Antitumor activity against human SKOV3 cells expressing RFC/PCFT/FRalpha xenografted in folate-deficient diet fed NCR SCID mouse assessed as delay in tumor growth at 28 mg/kg, iv administered every 4 days on day 3, 7, 11 measured twice per week; format: functional, organism-based
In short: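 Female NCR SCID mice, 10 weeks old, given bilateral subcutaneous SKOV3 tumor fragments and randomized at 5 mice/group. Fed ad libitum a folate-deficient diet or a standard folate-replete diet. Dosed intravenously at 0.2 mL/injection on a Q4dx3 schedule (days 3, 7, 11). […] Tumors measured twice weekly; mice weighed daily.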

[6] = Binding affinity to human RFC expressed in Chinese hamster PC43-10 cells assessed as cell growth inhibition after 96 hrs by CellTiter-Blue assay
[7] = biological target: Folate receptor beta (Homo sapiens) (UniProt P14207); assay: Displacement of [3H]-folic acid from human FRbeta expressed in Chinese hamster D4 cells after 15 mins relative to folic acid; format: cell-based
In short: (§4)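 Competitive binding to surface folate receptor on RT16 (FRα) or D4 (FRβ) CHO cells. Cells were acid-washed (pH 3.5) to strip bound folate, then incubated in HEPES-buffered saline pH 7.4 with 50 nM [3H]folic acid plus unlabeled ligand (0–1000 nM) for 15 min at 0 °C. Bound label was normalised to protein. Affinity is the inverse molar ratio for 50% displacement, with folic acid set to 1. Mean of 4–10 experiments ±SE.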

[8] = system: Mus musculus; assay: Toxicity in folate-deficient diet fed NCR SCID mouse xenografted with human SKOV3 cells expressing RFC/PCFT/FRalpha assessed as body weight loss at 28 mg/kg, iv administered every 4 days on day 3, 7, 11 relative to control; format: organism-based, SK-OV-3; conditions: in vivo, 96 h
In short: (§5)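 Ten-week-old female NCR SCID mice, fed a folate-deficient or standard folate-replete diet, were implanted subcutaneously and bilaterally with SKOV3 tumour fragments. Randomised at 5 mice/group. Dosed intravenously, 0.2 mL per injection, in 5% ethanol/1% Tween-80/0.5% NaHCO3 in water at pH 6.5, on days 3, 7 and 11. Tumours measured twice weekly and mice weighed daily. T/C taken on day 21; growth delay and log cell kill also reported.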

[9] = system: SK-OV-3; assay: Antitumor activity against human SKOV3 cells expressing RFC/PCFT/FRalpha xenografted in folate-replete diet fed NCR SCID mouse assessed as tumor growth inhibition at 28 mg/kg, iv administered every 4 days on day 3, 7, 11 measured on day 21 relative to control; format: functional; in short: as §5
[10] = biological target: T2, Trifunctional purine biosynthetic protein adenosine-3 (Homo sapiens) (UniProt P22102); assay: Inhibition of GARFTase in human KB cells expressing FRalpha/PCFT/RFC assessed as cell growth inhibition after 96 hrs by CellTiter-Blue assay in presence of AICA; format: cell-based
T2 sequence (whole entry): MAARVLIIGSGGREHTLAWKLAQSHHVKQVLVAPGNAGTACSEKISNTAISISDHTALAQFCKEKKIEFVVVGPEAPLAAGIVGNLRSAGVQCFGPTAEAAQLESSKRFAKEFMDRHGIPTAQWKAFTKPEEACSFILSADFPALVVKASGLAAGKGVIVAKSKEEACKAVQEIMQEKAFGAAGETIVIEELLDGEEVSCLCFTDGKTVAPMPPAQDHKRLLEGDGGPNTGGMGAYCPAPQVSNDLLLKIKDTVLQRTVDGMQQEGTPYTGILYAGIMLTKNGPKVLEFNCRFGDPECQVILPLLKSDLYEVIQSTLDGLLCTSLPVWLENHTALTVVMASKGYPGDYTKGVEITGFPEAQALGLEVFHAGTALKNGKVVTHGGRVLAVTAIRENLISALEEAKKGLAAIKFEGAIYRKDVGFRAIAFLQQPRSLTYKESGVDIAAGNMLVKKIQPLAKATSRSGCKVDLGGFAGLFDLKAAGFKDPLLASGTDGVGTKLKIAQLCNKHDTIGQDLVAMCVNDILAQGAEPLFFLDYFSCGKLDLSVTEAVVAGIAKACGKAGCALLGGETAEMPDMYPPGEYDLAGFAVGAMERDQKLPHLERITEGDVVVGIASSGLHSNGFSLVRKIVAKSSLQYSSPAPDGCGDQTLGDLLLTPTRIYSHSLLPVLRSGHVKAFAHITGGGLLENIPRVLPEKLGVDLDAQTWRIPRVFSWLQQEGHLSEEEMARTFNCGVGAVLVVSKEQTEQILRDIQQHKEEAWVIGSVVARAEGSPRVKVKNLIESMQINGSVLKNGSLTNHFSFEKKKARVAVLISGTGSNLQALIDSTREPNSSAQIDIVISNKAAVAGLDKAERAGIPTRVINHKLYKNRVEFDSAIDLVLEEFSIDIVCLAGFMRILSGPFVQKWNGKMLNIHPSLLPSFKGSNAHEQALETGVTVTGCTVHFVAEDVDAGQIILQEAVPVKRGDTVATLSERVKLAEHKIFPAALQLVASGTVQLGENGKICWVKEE

[11] = system: IGROV-1; assay: Antiproliferative activity against human IGROV1 cells after 96 hrs by CellTiter-Blue assay; format: functional, cell-based; conditions: IGROV-1, 96 h
In short: (§6)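 IGROV1 and SKOV3 cells plated at ~2500–5000 cells/well in folate-free RPMI 1640 with 10% dialyzed FBS, antibiotics and 2 nM LCV, over a range of drug concentrations, ±200 nM folic acid in parallel. Incubated up to 96 h. Viability read by Cell Titer Blue fluorescence (ex 560/em 590 nm).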

[12] = system: SK-OV-3; assay: Antiproliferative activity against human SKOV3 cells after 96 hrs by CellTiter-Blue assay; format: functional, cell-based; conditions: SK-OV-3, 96 h; in short: as §6
[13] = system: SK-OV-3; assay: Antiproliferative activity against human SKOV3 cells after 96 hrs by CellTiter-Blue assay in presence of 200 nM folic acid; format: functional, cell-based; conditions: SK-OV-3, 96 h; in short: as §6
[14] = biological target: T2, Trifunctional purine biosynthetic protein adenosine-3 (Homo sapiens); assay: Inhibition of GARFTase in human KB cells expressing FRalpha/PCFT/RFC assessed as cell growth inhibition after 96 hrs by CellTiter-Blue assay in presence of adenosine; format: cell-based
[15] = biological target: Folate receptor alpha (Homo sapiens) (UniProt P15328); assay: Displacement of [3H]-folic acid from human FRalpha expressed in Chinese hamster RT16 cells after 15 mins relative to folic acid; format: cell-based; in short: as §4
[16] = system: Mus musculus; assay: Toxicity in folate-replete diet fed NCR SCID mouse xenografted with human SKOV3 cells expressing RFC/PCFT/FRalpha assessed as body weight loss at 28 mg/kg, iv administered every 4 days on day 3, 7, 11; format: organism-based, SK-OV-3; conditions: in vivo, 96 h
[17] = biological target: T3, Trifunctional purine biosynthetic protein adenosine-3 (Homo sapiens, UniProt P22102); assay: Inhibition of human recombinant His-tagged GARFTase assessed as formation of 5,8-dideazafolate from 10-formyl-5,80-dideazafolic acid measured every 15 secs over 20 mins by spectrophotometric analysis
T3 sequence (P22102 whole entry): T2 sequence (whole entry)

[18] = biological target: T3, Trifunctional purine biosynthetic protein adenosine-3; assay: Inhibition of GARFTase in human KB cells expressing FRalpha/PCFT/RFC assessed as incorporation of [14C(U)]-glycine into [14C]-formyl GAR preincubated for 1 hr followed by azaserine, L-glutamine, 14C(U)]-glycine addition measured after 16 hrs; format: cell-based
In short: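 In situ assay in KB cells. Cells were exposed to a range of drug concentrations with [14C]glycine for 16 h under proliferation-assay conditions, with azaserine present. Radiolabelled metabolites were extracted and separated on anion exchange columns, and [14C]formyl GAR quantified. Mean ±SE of three experiments.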

[19] = system: R2; assay: Cytotoxicity against PCFT-null Chinese hamster R2 cells assessed as cell growth inhibition after 96 hrs by CellTiter-Blue assay; format: cell-based, Cricetulus griseus; conditions: R2, 96 h
[20] = system: KB; assay: Antiproliferative activity against human KB cells expressing FRalpha/PCFT/RFC assessed as cell growth inhibition after 96 hrs by CellTiter-Blue assay; format: functional, cell-based
[21] = system: R2; assay: Cytotoxicity against Chinese hamster R2 cells transfected with empty PCDNA3 assessed as cell growth inhibition after 96 hrs by CellTiter-Blue assay; format: cell-based, Cricetulus griseus
[22] = biological target: T1, Proton-coupled folate transporter (Homo sapiens); assay: Binding affinity to human PCFT expressed in Chinese hamster R2/PCFT4 cells assessed as cell growth inhibition after 96 hrs by CellTiter-Blue assay in presence of 200 nM folic acid; format: cell-based
In short: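 Human-PCFT-transfected R2 CHO cells, precultured with G418, were plated at ~2500–5000 cells/well across a range of drug concentrations. Medium was folate-free RPMI 1640 (pH 7.2) with 25 nM LCV and 10% dialyzed FBS. Parallel wells received 200 nM folic acid. Incubated up to 96 h, then read with CellTiter Blue fluorescence (ex 560/em 590 nm).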

[23] = biological target: T2, Trifunctional purine biosynthetic protein adenosine-3 (Homo sapiens); assay: Inhibition of GARFTase in human KB cells expressing FRalpha/PCFT/RFC assessed as cell growth inhibition after 96 hrs by CellTiter-Blue assay in presence of thymidine; format: cell-based
[24] = substrate: Nc1nc2[nH]cc(CCc3ccc(C(=O)N[C@@H](CCC(=O)O)C(=O)O)cc3)c2c(=O)[nH]1; assay: as §3; format: cell-based; in short: as §2
[25] = substrate: Nc1nc2[nH]c(CCCc3cc(C(=O)N[C@@H](CCC(=O)O)C(=O)O)cs3)cc2c(=O)[nH]1; assay: as §3; format: cell-based; in short: as §2
[26] = substrate: Nc1nc2[nH]cc(CCc3ccc(C(=O)N[C@@H](CCC(=O)O)C(=O)O)cc3)c2c(=O)[nH]1; assay: as §1; format: cell-based; in short: as §2
[27] = substrate: Nc1nc2[nH]c(CCCc3cc(C(=O)N[C@@H](CCC(=O)O)C(=O)O)cs3)cc2c(=O)[nH]1; assay: as §1; format: cell-based; in short: as §2

Sequence of Folate receptor beta (Homo sapiens) (P14207 17-230 limits assumed): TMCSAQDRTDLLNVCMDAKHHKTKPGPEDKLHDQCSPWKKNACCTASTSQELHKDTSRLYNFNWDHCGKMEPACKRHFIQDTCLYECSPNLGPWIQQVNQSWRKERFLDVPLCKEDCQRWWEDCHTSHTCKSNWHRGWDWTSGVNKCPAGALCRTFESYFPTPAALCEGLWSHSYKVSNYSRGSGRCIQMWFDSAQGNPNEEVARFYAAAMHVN
Sequence of Folate receptor alpha (Homo sapiens) (P15328 25-234 limits assumed): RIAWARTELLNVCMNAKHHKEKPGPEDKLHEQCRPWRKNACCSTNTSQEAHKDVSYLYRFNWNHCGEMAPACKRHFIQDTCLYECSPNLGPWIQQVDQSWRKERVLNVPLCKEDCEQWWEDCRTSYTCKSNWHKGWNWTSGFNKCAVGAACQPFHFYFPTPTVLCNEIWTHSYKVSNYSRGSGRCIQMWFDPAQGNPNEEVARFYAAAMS

Molecule	IC50 [4]	Activity [7]	inhibition [10]	inhibition [14]	Activity [15]	Ki [17]	IC50 [18]	IC50 [19]	IC50 [20]	IC50 [21]	other results
Nc1nc2[nH]cc(CCc3ccc(C(=O)N[C@@H](CCC(=O)O)C(=O)O)cc3)c2c(=O)[nH]1 [PEMETREXED]	–	–	–	–	–	–	–	–	–	–	K [1]: 0.27 µM; K [2]: 0.044 µM; Drug uptake [3]: Not Active
Nc1nc2[nH]c(CCCc3ccc(C(=O)N[C@@H](CCC(=O)O)C(=O)O)s3)cc2c(=O)[nH]1	101 nM	50%	inactive	inactive	70%	–	–	–	–	–	Activity [5]: Active; IC50 [6]: 101 nM; Activity [8]: 7.9%; T/C [9]: 79%; IC50 [11]: 0.73 nM; IC50 [12]: 2.2 nM; IC50 [13]: 47 nM; Activity [16]: Non-toxic
Nc1nc(N)c2c(CCCc3cc(C(=O)N[C@@H](CCC(=O)O)C(=O)O)cs3)coc2n1	> 1000 nM	–	inactive	inactive	–	6500 nM	101 nM	> 1000 nM	70.3 nM	> 1000 nM	–
Nc1nc(N)c2c(CCCc3csc(C(=O)N[C@@H](CCC(=O)O)C(=O)O)c3)coc2n1	–	–	inactive	inactive	–	5500 nM	82 nM	–	–	–	–
Nc1nc2[nH]c(CCCc3csc(C(=O)N[C@@H](CCC(=O)O)C(=O)O)c3)cc2c(=O)[nH]1	337 nM	35%	inactive	inactive	60%	13 nM	2.4 nM	355 nM	0.17 nM	> 1000 nM	Activity [22]: Active; inhibition [23]: Active
B1	–	–	–	–	–	–	–	–	–	–	Vmax [24]: 13.4 pmol/mg/min; Vmax [25]: 24.6 pmol/mg/min; Vmax [26]: 9.2 pmol/mg/min; Vmax [27]: 3 pmol/mg/min
